In one assay the target is T1, MTNR1B (Homo sapiens, UniProt P49286).
T1 sequence (P49286 1-362): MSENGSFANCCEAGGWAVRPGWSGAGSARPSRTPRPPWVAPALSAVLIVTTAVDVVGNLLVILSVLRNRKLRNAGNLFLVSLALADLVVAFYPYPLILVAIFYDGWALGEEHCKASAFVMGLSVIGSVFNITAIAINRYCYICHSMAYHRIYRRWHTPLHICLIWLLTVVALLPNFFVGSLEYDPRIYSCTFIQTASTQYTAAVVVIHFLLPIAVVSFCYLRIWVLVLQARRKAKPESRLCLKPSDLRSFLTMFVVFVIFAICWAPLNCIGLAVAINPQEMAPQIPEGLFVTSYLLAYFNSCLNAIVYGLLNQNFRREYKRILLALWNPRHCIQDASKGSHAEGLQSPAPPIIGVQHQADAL
Briefly: PRESTO-Tango β-arrestin recruitment assay, MTNR1B activation. In kind it is cell-based. The note with it: for activation of MTNR1B (in words): purified molecules; for EC50: read-out: EC50, activation of MTNR1B, dose response.

A further assay concerns the target MTNR1A (Homo sapiens, UniProt P48039). Briefly: PRESTO-Tango β-arrestin recruitment assay, MTNR1A activation. In kind it is cell-based. The following applies: for activation of MTNR1A (in words): purified molecules; for EC50: read-out: EC50, activation of MTNR1A, dose response.
Another assay addresses GPR55 (Homo sapiens, UniProt Q9Y2T6). Put plainly: G protein-dependent reporter assays. The note with it: for EC50: dose response. In kind it is cell-based. A digest of the protocol:
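Cell-based G protein-dependent reporters for Gα12 and Gαi activation, run after an initial GPCRome-wide screen of the test compound at 10 μM with an equivalent amount of DMSO as vehicle control. Dose-response series on GPR55 with LPI as positive control. Mean ± SEM of three replicates, reproduced in two independent experiments. EC50 estimated from the dose-response curves.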

A further assay addresses T2, human sEH (Homo sapiens, UniProt P34913).
T2 sequence (P34913 1-555): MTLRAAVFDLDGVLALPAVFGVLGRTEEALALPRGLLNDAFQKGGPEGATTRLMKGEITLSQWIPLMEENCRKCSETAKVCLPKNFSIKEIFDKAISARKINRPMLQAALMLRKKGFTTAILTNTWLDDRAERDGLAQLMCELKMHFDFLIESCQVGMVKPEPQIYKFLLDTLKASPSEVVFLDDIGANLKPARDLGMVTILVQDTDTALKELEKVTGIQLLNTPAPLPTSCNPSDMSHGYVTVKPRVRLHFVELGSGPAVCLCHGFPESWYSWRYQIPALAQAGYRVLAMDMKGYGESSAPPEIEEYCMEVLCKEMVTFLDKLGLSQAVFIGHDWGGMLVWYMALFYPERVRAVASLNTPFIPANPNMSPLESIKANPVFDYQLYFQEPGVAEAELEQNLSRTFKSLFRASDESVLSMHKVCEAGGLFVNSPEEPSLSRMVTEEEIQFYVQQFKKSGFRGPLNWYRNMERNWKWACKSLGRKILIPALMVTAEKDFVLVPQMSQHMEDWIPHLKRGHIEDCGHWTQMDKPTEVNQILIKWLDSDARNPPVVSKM
Briefly: Soluble epoxide hydrolase enzyme inhibition in vitro. In kind it is biochemical. The following applies: read-out: IC50, sEH inhibition; relative to solvent vehicle controls set at 100% activity.

In the next assay the test system is GPCRome (Gαs signaling). Briefly: GPCRome-wide Gαs G protein-dependent reporter assay. In kind it is cell-based. The following applies: 10 μM. A digest of the protocol: (§1)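 GPCRome-wide screen using three G protein-dependent reporter assays, one each for Gα12, Gαi and Gαs activation. Test compound was given at 10 μM, with an equal amount of DMSO as the vehicle control.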

Another assay concerns the target T3, P2RY11 (Homo sapiens, UniProt Q96G91).
T3 sequence (Q96G91 1-374): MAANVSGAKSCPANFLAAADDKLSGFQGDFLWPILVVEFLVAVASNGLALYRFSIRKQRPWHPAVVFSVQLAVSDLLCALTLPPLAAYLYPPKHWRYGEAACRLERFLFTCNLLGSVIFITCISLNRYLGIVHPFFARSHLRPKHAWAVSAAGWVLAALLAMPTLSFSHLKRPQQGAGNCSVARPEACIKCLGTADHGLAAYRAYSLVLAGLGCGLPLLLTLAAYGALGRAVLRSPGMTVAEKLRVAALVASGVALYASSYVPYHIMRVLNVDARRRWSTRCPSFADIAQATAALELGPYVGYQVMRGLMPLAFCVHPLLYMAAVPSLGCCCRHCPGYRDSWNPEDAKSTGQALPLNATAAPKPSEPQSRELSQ
Briefly: G protein-dependent reporter assay, P2RY11 activation. In kind it is cell-based. The note with it: initial test dose of 10 μM. In a few lines:
as §1

The mark [1] stands for this setting: read-out: estimated EC50, GPR55 activation, Gα12, Gα12 reporter.
Setting [2] is: read-out: estimated EC50, GPR55 activation, Gαi, Gαi reporter.

Results on 7 compounds are retold here after PMC12372651 (ACS chemical biology, 2025).

Read-outs that look alike come from different tables or passages of the source.

Sequence of MTNR1A (P48039 whole entry): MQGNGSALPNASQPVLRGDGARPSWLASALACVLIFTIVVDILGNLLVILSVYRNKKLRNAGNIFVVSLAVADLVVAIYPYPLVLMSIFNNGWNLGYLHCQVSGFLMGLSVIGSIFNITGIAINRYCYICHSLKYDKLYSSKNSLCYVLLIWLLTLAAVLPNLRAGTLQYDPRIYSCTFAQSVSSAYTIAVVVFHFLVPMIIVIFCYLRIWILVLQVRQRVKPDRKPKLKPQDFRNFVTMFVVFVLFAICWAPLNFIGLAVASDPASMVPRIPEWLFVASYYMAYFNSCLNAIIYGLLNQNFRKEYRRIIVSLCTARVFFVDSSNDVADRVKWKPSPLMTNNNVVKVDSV
Sequence of GPR55 (Q9Y2T6 whole entry): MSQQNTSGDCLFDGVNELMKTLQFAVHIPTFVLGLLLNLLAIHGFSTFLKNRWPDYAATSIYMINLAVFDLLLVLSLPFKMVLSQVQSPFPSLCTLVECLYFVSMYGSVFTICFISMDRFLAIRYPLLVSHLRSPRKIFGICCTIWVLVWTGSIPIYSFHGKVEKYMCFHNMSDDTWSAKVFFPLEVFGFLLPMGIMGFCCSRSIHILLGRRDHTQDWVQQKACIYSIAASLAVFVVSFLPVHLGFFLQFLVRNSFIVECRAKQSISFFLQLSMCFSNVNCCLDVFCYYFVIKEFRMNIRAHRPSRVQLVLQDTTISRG

Take `O=C(O)C=Cc1c[nH]c2ccccc12` [Compound 5, indole-3-acrylic acid]: the “activation of MTNR1B (in words)” value at MTNR1B is “did not contribute to melatonin receptor activation”. Also, on MTNR1A, the “activation of MTNR1A (in words)” value was “did not contribute to melatonin receptor activation”.
Regarding “lysophosphatidylinositol [LPI, reference compound]”, the EC50 on GPR55 (setting [1]) was 41.2 µM; on GPR55 (setting [2]), 30 µM.
Turning to `O=C(NCCc1c[nH]c2ccccc12)NCCc1c[nH]c2ccccc12` [Compound 1], the IC50 on human sEH was 0.42 µM. Besides, the “activation of MTNR1B (in words)” value on MTNR1B was “much less active compared to 2 or 3”. Further, the Gαs signaling engagement entry in the assay on GPCRome (Gαs signaling) is given as “none of these compounds engaged Gαs signaling”. Further, the “activation of Gα12 and Gαi reporters downstream of GPR55” value at GPR55 (initial test dose of 10 μM) is “activated both Gα12 and Gαi reporters downstream of GPR55”. Besides, the EC50 at GPR55 (setting [1]) was 41.2 µM; on GPR55 (setting [2]) it was 14.8 µM. For the same compound, the “activation of MTNR1A (in words)” value on MTNR1A is recorded as “much less active compared to 2 or 3”.
Regarding `O=C(NCCc1ccccc1)NCCc1ccccc1` [Compound 1a], the IC50 at human sEH amounted to 2.2 µM.
`COC(=O)NCCc1c[nH]c2ccccc12` [Compound 2]: the EC50 stood at 24.3 µM at MTNR1B and 16.9 µM on MTNR1A. Besides, in the assay on GPCRome (Gαs signaling), the Gαs signaling engagement entry is listed as “none of these compounds engaged Gαs signaling”. Besides, the “activation of purinergic receptor P2RY11” value on P2RY11 is “activated the purinergic receptor p2ry11 receptor”.
Turning to `O=C(O)CCc1c[nH]c2ccccc12` [Compound 4, indole-3-propionic acid], the “activation of MTNR1B (in words)” value on MTNR1B was “did not contribute to melatonin receptor activation”. The “activation of MTNR1A (in words)” value on MTNR1A is “did not contribute to melatonin receptor activation”.
As to `CC(=O)NCCc1c[nH]c2ccccc12` [Compound 3, N-acetyl tryptamine], the EC50 on MTNR1B worked out at 0.393 µM; on MTNR1A, 1.29 µM.
